Assay [1] is described as follows: Inhibition of H+/K+/ATPase. The essentials:
(§1)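 Ion-leaky membrane vesicles enriched in H+/K+-ATPase prepared from pig stomach. Lyophilized vesicles in 5 mM Pipes/Tris pH 6.1 preincubated 5 min with compound at various concentrations. K+-containing or K+-free buffer then added, ATP substrate added, and incubated 30 min at 37 °C. Colorimetric reagent stopped the reaction and Pi was read at 620 nm. K+-stimulated activity is the difference between with and without K+. IC50 by Litchfield–Wilcoxon.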

The nature of assay [2]: Inhibition of H+/K+/ATPase at 4 uM. The essentials:
as §1

Counter-ions that a name gives are not always drawn.

Regarding `Cc1nc(Cc2ccc(F)cc2)nc(N2CCc3ccc(F)cc3C2C)c1C` (centres undefined), the IC50 in assay [1] came out at 1.24 µM.
In assay [1], `COc1ccc2c(c1)C(C)N(c1nc(C(=O)c3ccc(F)cc3)nc(C)c1C)CC2` (centres undefined) showed an IC50 of 1.12 µM.
In assay [1], `Cc1nc(Cc2ccc(F)cc2)nc(N2CCc3c(Cl)cccc3C2C)c1C` (centres undefined) yielded an IC50 of 1.99 µM.
On to `Cc1ccc2c(c1)CCN(c1nc(C3(c4ccc(F)cc4)CC3)nc(C)c1C)C2C` (centres undefined), for which the IC50 in assay [1] worked out at 1.29 µM.
`Cc1nc(Cc2ccc(F)cc2)nc(N2CCc3cc(Cl)ccc3C2C)c1C` (centres undefined) returned an IC50 in assay [1] of 0.94 µM.
In turn, `Cc1ccc2c(c1)CCN(c1nc(C(O)c3ccc(F)cc3)nc(C)c1C)C2C` (centres undefined) came in with an IC50 in assay [1] of 1.51 µM.
On the same count and under the same terms, the same measure for `Cc1nc(Nc2ccc(F)cc2)nc(N2CCc3ccccc3C2C)c1C` (centres undefined) [REVAPRAZAN HYDROCHLORIDE]: 0.35 µM.
`Cc1ccc2c(c1)C(C)N(c1nc(Cc3ccc(F)cc3)nc(C)c1C)CC2` (centres undefined) returned an IC50 in assay [1] of 0.3 µM.
Turning to `COc1ccc2c(c1)C(C)N(c1nc(C3(c4ccc(F)cc4)CC3)nc(C)c1C)CC2` (centres undefined), the inhibition in assay [2] came out at 1.4%.
`Cc1cccc2c1C(C)N(c1nc(Cc3ccc(F)cc3)nc(C)c1C)CC2` (centres undefined) showed an IC50 in assay [1] of 0.7 µM.
Consider `COc1ccc2c(c1)CCN(c1nc(Cc3ccc(F)cc3)nc(C)c1C)C2C` (centres undefined), for which 0.17 µM corresponded to half-maximal inhibition in assay [1] (IC50).
In assay [1], `Cc1ccc2c(c1)CCN(c1nc(C(C)(C)c3ccc(F)cc3)nc(C)c1C)C2C` (centres undefined) came in with an IC50 of 1.76 µM.
As to `COc1ccc2c(c1)C(C)N(c1nc(C(C)(C)c3ccc(F)cc3)nc(C)c1C)CC2` (centres undefined), in assay [2], the inhibition worked out at 34.2%.
In turn, `Cc1ccc2c(c1)CCN(c1nc(C(F)c3ccc(F)cc3)nc(C)c1C)C2C` (centres undefined) returned an IC50 in assay [1] of 1.13 µM.
Take `Cc1nc(Cc2ccc(F)cc2)nc(N2CCc3ccc(Cl)cc3C2C)c1C` (centres undefined): the IC50 in assay [1] was determined as 1.63 µM.
As for `Cc1nc(Cc2ccc(F)cc2)nc(N2CC(C)c3ccccc3C2C)c1C` (centres undefined), the midpoint of inhibition in assay [1], the IC50, lay at 0.61 µM.
Turning to `COc1ccc2c(c1)C(C)N(c1nc(Cc3ccc(F)cc3)nc(C)c1C)CC2` (centres undefined), in assay [1], the IC50 was found to be 0.052 µM.
`Cc1ccc2c(c1)CCN(c1nc(C(=O)c3ccc(F)cc3)nc(C)c1C)C2C` (centres undefined): the IC50 in assay [1] was 1.91 µM.
In assay [1], `Cc1ccc2c(c1)CCN(c1nc(Cc3ccc(F)cc3)nc(C)c1C)C2C` (centres undefined) had a half-maximal inhibitory concentration (IC50) of 0.23 µM.

One may read the IC50 as the concentration that inhibits the measured activity by half. Usually inhibition stands for the relative decrease from the control value, in per cent. Lower therefore signals a response near the control.

Values taken from ChEMBL document CHEMBL1255572, “Novel pyrimidines as acid pump antagonists (APAs)” (Bioorg Med Chem Lett, 2010).
